According to ChEMBL document CHEMBL4229410, “Facile construction of fused benzimidazole-isoquinolinones that induce cell-cycle arrest and apoptosis in colorectal cancer cells” (Bioorg Med Chem, 2018):
Activity calls are given as the source filed them. The rule behind the calls is not given here.

Experiments:
HT-29 [1] = assay: Inhibition of colony formation in human HT-29 cells assessed as reduction in number of colonies at 25 to 75 uM treated for 48 hrs followed by compound washout and measured after 14 hrs by crystal violet staining based assay; format: functional, cell-based
SW-620 [2] = assay: Cell cycle arrest in human SW620 cells assessed as accumulation at G1-phase at 25 uM after 48 hrs by propidium iodide staining based flow cytometry (reference value: 40.56%); format: functional
HT-29 [3] = assay: Cell cycle arrest in human HT-29 cells assessed as accumulation at G2-phase at 25 uM after 48 hrs by propidium iodide staining based flow cytometry (reference value: 15.45%); format: functional
SW-620 [4] = assay: Cell cycle arrest in human SW620 cells assessed as accumulation at G2-phase at 50 uM after 48 hrs by propidium iodide staining based flow cytometry (reference value: 14.08%); format: functional
SW-620 [5] = assay: Induction of apoptosis in human SW620 cells assessed as late apoptotic cells at 25 uM after 48 hrs by Annexin-V-FITC/propidium iodide staining based flow cytometry (reference value: 1.2%); format: functional
SW-620 [6] = assay: Induction of apoptosis in human SW620 cells assessed as late apoptotic cells at 50 uM after 48 hrs by Annexin-V-FITC/propidium iodide staining based flow cytometry (reference value: 1.2%); format: functional
HT-29 [7] = assay: Induction of apoptosis in human HT-29 cells assessed as late apoptotic cells at 75 uM after 48 hrs by Annexin-V-FITC/propidium iodide staining based flow cytometry (reference value: 4.1%); format: functional
HT-29 [8] = assay: Induction of apoptosis in human HT-29 cells assessed as increase in PARP activation after 48 hrs by Western blot analysis; format: functional, cell-based
In short: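 HT29 or SW620 cells were treated at 0, 25, 50 and 75 μM for 48 h and lysed in RIPA with protease and phosphatase inhibitors. Protein was quantified by BCA. 50 μg lysate was run on 8–15% SDS-PAGE and transferred to PVDF. Blocking was 5% BSA/TBST for 2 h; primary antibodies were applied overnight at 4 °C, then HRP secondary 1 h at room temperature.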

HT-29 [9] = assay: Inhibition of PI3K in human HT-29 cells assessed as reduction in AKT phosphorylation at S473 residue up to 75 uM after 48 hrs by Western blot analysis; format: cell-based
HT-29 [10] = assay: Inhibition of PI3K/AKT signaling pathway in human HT-29 cells assessed as reduction in mTOR phosphorylation up to 75 uM after 48 hrs by Western blot analysis; format: cell-based
[11] = target: Activin receptor type-1B (Homo sapiens) (UniProt P36896); assay: Inhibition of human ACVR1B (S187 to I505 residues) expressed in bacterial expression system assessed as residual activity at 5 uM by KINOMEscan assay relative to control
Sequence of Activin receptor type-1B (Homo sapiens) (P36896 whole entry, the tested form may be a part): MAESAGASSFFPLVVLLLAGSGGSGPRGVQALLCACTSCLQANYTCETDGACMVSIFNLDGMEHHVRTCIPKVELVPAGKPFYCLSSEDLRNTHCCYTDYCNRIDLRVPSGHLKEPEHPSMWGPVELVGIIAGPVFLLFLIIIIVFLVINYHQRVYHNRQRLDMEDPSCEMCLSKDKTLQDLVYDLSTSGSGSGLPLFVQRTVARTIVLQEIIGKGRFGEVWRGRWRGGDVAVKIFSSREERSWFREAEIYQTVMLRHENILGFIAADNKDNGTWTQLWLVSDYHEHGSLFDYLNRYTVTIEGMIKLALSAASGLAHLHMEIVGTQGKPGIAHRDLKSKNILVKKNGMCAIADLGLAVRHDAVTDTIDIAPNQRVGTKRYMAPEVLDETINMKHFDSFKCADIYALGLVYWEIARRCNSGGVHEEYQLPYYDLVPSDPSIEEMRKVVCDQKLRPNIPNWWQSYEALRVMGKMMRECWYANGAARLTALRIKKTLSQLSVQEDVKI

[12] = target: Aurora kinase A (Homo sapiens) (UniProt O14965); assay: Inhibition of human AURKA (E122 to K401 residues) expressed in mammalian expression system assessed as residual activity at 5 uM by KINOMEscan assay relative to control
Sequence of Aurora kinase A (Homo sapiens) (O14965 whole entry, the tested form may be a part): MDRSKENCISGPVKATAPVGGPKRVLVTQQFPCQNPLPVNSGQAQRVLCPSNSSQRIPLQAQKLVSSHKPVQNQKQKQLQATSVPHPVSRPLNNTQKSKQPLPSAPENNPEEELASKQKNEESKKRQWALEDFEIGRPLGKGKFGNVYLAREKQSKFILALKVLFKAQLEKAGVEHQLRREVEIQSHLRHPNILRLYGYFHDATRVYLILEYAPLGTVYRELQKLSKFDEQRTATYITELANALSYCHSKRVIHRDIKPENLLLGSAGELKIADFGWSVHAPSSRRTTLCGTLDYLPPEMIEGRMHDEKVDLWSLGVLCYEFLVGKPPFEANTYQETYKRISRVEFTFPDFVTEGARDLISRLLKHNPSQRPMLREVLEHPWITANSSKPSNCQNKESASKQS

Aurora kinase B = Aurora kinase B (Homo sapiens, UniProt Q96GD4); assay: Inhibition of human AURKB (D25 to A303 residues) expressed in mammalian expression system assessed as residual activity at 5 uM by KINOMEscan assay relative to control
Sequence of Aurora kinase B (Q96GD4 whole entry, the tested form may be a part): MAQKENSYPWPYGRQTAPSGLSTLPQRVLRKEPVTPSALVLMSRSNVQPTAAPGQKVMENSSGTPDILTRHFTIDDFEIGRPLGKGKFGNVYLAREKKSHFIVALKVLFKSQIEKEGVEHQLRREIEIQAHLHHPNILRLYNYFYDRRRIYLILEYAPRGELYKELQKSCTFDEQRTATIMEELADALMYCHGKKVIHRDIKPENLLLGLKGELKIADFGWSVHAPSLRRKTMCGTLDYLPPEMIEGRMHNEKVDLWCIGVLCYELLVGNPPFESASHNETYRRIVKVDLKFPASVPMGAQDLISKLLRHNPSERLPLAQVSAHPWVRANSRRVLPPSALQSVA

[13] = target: Cyclin-dependent kinase 2 (Homo sapiens, UniProt P24941); assay: Inhibition of full length human CDK2 (M1 to L298 residues) expressed in bacterial expression system assessed as residual activity at 5 uM by KINOMEscan assay relative to control
[14] = target: Cyclin-dependent kinase 7 (Homo sapiens, UniProt P50613); assay: Inhibition of full length human CDK7 (M1 to L344 residues) expressed in mammalian expression system assessed as residual activity at 5 uM by KINOMEscan assay relative to control
Sequence of Cyclin-dependent kinase 7 (P50613 whole entry, the tested form may be a part): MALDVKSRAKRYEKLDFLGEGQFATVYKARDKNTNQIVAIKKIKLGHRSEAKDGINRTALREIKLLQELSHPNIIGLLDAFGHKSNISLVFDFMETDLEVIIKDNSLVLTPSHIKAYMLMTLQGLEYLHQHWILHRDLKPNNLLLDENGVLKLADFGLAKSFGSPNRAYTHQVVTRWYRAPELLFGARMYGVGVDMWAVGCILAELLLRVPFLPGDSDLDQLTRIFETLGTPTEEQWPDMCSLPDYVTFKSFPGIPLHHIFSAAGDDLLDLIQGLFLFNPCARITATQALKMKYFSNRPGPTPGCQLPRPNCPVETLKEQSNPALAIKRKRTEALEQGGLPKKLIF

[15] = target: Cyclin-dependent kinase 9 (Homo sapiens, UniProt P50750); assay: Inhibition of full length human CDK9 (M1 to F372 residues) expressed in bacterial expression system assessed as residual activity at 5 uM by KINOMEscan assay relative to control
Sequence of Cyclin-dependent kinase 9 (P50750 whole entry, the tested form may be a part, canonical isoform): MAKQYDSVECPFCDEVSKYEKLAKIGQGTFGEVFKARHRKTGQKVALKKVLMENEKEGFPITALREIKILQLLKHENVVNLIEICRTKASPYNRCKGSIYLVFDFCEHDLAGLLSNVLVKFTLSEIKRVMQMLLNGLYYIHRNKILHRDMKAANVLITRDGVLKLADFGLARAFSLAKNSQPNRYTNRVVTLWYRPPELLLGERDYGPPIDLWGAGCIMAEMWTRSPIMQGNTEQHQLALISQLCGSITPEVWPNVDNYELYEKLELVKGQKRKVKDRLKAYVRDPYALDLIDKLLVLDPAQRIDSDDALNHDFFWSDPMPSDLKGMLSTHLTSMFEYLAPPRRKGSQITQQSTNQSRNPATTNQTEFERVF

[16] = target: Casein kinase I isoform gamma-2 (Homo sapiens, UniProt P78368); assay: Inhibition of full length human CSNK1G2 (M1 to K415 residues) expressed in bacterial expression system assessed as residual activity at 5 uM by KINOMEscan assay relative to control
[17] = target: Epidermal growth factor receptor (Homo sapiens, UniProt P00533); assay: Inhibition of partial length human EGFR (R669 to V1011 residues) expressed in bacterial expression system assessed as residual activity at 5 uM by KINOMEscan assay relative to control
Insulin receptor = Insulin receptor (Homo sapiens, UniProt P06213); assay: Inhibition of human INSR (P997 to E1318 residues) expressed in mammalian expression system assessed as residual activity at 5 uM by KINOMEscan assay relative to control
[18] = target: MAP kinase-activated protein kinase 2 (Homo sapiens, UniProt P49137); assay: Inhibition of human MAPKAPK2 (V48 to D345 residues) expressed in bacterial expression system assessed as residual activity at 5 uM by KINOMEscan assay relative to control
[19] = target: Serine/threonine-protein kinase PLK3 (Homo sapiens, UniProt Q9H4B4); assay: Inhibition of partial length human PLK3 (A42 to L334 residues) expressed in mammalian expression system assessed as residual activity at 5 uM by KINOMEscan assay relative to control
Sequence of Serine/threonine-protein kinase PLK3 (Q9H4B4 whole entry, looked up, the tested form may be a part): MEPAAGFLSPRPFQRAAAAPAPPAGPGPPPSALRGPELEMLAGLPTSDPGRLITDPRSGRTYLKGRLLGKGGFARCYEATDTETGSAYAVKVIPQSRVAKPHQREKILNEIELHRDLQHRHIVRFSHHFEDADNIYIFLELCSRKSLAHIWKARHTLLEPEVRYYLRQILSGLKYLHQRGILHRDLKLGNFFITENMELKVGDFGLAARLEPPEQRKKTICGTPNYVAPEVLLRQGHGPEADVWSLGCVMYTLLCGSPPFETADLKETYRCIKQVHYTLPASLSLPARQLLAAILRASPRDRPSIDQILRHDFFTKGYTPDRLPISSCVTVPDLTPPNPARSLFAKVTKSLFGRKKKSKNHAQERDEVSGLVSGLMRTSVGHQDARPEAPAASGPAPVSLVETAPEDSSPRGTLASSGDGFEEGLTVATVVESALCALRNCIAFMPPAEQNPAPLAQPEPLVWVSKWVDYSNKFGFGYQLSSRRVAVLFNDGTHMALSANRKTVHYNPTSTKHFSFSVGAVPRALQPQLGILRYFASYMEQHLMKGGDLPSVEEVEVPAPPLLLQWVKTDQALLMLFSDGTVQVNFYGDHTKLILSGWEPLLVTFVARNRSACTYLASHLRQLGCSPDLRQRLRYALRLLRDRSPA

[20] = target: TGF-beta receptor type-1 (Homo sapiens) (UniProt P36897); assay: Inhibition of human TGFBR1 (D179 to M503 residues) expressed in bacterial expression system assessed as residual activity at 5 uM by KINOMEscan assay relative to control
Sequence of TGF-beta receptor type-1 (Homo sapiens) (P36897 whole entry, the tested form may be a part): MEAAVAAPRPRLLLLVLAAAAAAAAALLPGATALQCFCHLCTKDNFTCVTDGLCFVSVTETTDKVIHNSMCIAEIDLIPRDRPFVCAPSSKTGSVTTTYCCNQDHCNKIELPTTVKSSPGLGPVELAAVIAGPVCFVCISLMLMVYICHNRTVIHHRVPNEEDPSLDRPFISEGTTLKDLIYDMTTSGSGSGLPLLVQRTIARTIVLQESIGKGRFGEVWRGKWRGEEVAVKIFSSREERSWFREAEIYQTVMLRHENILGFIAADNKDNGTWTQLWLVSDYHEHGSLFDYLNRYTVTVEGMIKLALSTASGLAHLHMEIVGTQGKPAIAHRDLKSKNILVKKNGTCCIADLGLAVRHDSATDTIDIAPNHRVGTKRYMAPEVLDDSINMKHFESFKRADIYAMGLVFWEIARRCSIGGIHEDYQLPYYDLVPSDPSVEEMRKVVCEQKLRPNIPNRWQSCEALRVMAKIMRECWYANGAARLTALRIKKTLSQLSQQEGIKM

[21] = target: Serine/threonine-protein kinase ULK2 (Homo sapiens) (UniProt Q8IYT8); assay: Inhibition of human ULK2 (M1 to S301 residues) expressed in mammalian expression system assessed as residual activity at 5 uM by KINOMEscan assay relative to control
Sequence of Serine/threonine-protein kinase ULK2 (Homo sapiens) (Q8IYT8 whole entry, the tested form may be a part): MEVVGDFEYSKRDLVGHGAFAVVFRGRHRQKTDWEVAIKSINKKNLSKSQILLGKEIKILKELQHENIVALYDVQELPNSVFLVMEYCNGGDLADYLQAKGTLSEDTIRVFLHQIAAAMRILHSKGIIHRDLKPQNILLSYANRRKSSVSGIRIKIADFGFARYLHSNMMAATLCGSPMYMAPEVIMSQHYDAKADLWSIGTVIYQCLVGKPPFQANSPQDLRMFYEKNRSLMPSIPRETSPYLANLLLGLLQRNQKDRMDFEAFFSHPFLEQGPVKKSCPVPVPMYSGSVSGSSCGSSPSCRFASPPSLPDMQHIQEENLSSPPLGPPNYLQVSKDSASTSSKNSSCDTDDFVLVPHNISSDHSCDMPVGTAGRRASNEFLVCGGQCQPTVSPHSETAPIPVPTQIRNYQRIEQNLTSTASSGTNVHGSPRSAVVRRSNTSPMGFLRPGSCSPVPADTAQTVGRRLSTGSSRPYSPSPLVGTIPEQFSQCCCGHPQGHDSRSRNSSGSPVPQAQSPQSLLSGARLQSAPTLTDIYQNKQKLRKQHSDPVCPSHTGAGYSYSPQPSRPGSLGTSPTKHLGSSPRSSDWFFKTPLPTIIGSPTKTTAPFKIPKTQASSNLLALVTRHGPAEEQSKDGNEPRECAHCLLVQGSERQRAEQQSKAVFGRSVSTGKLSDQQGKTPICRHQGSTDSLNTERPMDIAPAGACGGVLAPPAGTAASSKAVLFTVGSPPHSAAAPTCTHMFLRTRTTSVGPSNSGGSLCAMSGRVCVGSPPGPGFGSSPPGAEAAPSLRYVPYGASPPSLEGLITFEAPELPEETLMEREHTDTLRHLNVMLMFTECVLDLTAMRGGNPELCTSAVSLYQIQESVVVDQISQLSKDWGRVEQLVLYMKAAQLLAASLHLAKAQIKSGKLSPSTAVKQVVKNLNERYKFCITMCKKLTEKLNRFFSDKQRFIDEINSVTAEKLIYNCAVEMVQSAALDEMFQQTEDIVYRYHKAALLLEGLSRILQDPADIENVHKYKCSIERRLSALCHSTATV

[22] = target: Receptor tyrosine-protein kinase erbB-2 (Homo sapiens, UniProt P04626); assay: Binding affinity to human ERBB2 (K646 to V1225 residues) expressed in mammalian expression system by KINOMEscan assay
[23] = target: Mitogen-activated protein kinase 10 (Homo sapiens, UniProt P53779); assay: Binding affinity to human JNK3 (V28 to Q422 residues) expressed in mammalian expression system by KINOMEscan assay
Sequence of Mitogen-activated protein kinase 10 (P53779 whole entry, the tested form may be a part): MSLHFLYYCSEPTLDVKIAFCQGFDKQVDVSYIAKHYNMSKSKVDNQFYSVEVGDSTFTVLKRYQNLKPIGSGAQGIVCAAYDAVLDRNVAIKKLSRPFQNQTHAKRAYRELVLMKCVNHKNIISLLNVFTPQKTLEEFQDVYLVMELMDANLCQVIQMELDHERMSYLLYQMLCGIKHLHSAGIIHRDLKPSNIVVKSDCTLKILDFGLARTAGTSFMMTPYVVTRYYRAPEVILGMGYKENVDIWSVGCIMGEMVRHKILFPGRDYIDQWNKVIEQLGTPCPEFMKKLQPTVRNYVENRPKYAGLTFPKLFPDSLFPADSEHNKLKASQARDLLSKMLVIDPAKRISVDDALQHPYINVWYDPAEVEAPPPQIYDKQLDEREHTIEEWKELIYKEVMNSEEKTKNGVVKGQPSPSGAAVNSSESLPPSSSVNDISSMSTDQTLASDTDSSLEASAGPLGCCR

[24] = target: Platelet-derived growth factor receptor beta (Homo sapiens, UniProt P09619); assay: Binding affinity to human PDGFRB (V582 to Y1009 residues) expressed in bacterial expression system by KINOMEscan assay
[25] = target: Serine/threonine-protein kinase pim-3 (Homo sapiens, UniProt Q86V86); assay: Binding affinity to human PIM3 (G16 to A317 residues) expressed in bacterial expression system by KINOMEscan assay
[26] = target: Ribosomal protein S6 kinase alpha-3 (Homo sapiens, UniProt P51812); assay: Binding affinity to human N-terminal RSK2 kinase domain 1 (M1 to D394 residues) expressed in mammalian expression system by KINOMEscan assay

## CC(C)CN(C(=O)c1cccnc1)c1c2ccccc2c(=O)n2c1[nH]c1ccccc12
HT-29 [1]
  inhibition: Active
SW-620 [2]
  Activity: 39.26%
HT-29 [3]
  Activity: 16.97%
SW-620 [4]
  Activity: 21.52%
SW-620 [5]
  Activity: 4.1%
SW-620 [6]
  Activity: 12.1%
HT-29 [7]
  Activity: 31.1%
HT-29 [8]
  Activity: Dose-dependent effect
HT-29 [9]
  inhibition: Active
HT-29 [10]
  inhibition: Active
[11]
  Activity: 92%
[12]
  Activity: 100%
Aurora kinase B
  Activity: 92%
[13]
  Activity: 97%
[14]
  Activity: 100%
[15]
  Activity: 87%
[16]
  Activity: 76%
[17]
  Activity: 100%
Insulin receptor
  Activity: 100%
[18]
  Activity: 100%
[19]
  Activity: 87%
[20]
  Activity: 100%
[21]
  Activity: 87%
[22]
  Kd: ≥ 5 µM
[23]
  Kd: ≥ 5 µM
[24]
  Kd: ≥ 5 µM
[25]
  Kd: ≥ 5 µM
[26]
  Kd: ≥ 5 µM
